Data: the RNAGym collection of RNA variant scans (doi:10.1126/science.aae0568)
Variants at the floor of the assay were thinned out.

B1: tRNA (parent)
chain: GUUCCGUUGGCGUAAUGGUAACGCGUCUCCCUCCUAAGGAGAAGACUGCGGGUUCGAGUCCCGUACGGAACG

Variants of: B1
Test: yeast fitness relative to wild type (ratio to wild type); higher = fitter; tRNA-Arg(CCU), competitive growth, 37 C, YPD
Summary of the method: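 Gene amplicons from the start population and from each of six end populations were read by 100-nucleotide paired-end sequencing. Those end populations came from pooled Saccharomyces cerevisiae strains carrying tRNA-Arg(CCU) gene variants at the native locus, competed in YPD at 37°C for 24 hours. Fitness relative to wild type was worked out from changes in genotype frequencies. Genotypes needed ≥ 100 starting reads, and estimates < 0.5 were set to 0.5.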

Row | Variant | yeast fitness
1 | GUUCCGUUGGCAUAAUGGUAACGCGUCUCCCUCCUAAGGAGAAGACUGCGGGUUAGAGUCCCGUACAGAGCG [G12A C55A G67A A70G] | ≤ 0.5
2 | GUUCCGUUGGCAUAAUCGUAACGCGUCUCCCUCCUAAGGAGAAGACUGCGGGUUCGAGUCCCGUAUGGAACG [G12A G17C C66U] | ≤ 0.5
3 | GUUCCGUUGGCAUAAUGCUAACGCGUCUCCCUUCUAAGGAGAAGACUGCGGGUUCGAGUCCCGUACGGCACG [G12A G18C C33U A69C] | 0.528
4 | GUUCCGUUGGCAUAAUGGUAACGCGUCUCCUUCCUAAGGAGAAGACUGCGGGUUGGAGUCCCGUACCGAACG [G12A C31U C55G G67C] | ≤ 0.5
5 | GUUCCGUUGGCAUAAUGGUAACGCGUCUCCCUCCUAAGGAGAAGAGUGCGGGUUCGCGUCCCGUACGGAACG [G12A C46G A57C] | ≤ 0.5
6 | GUUCCGUUGGCAUAAUGGUAACGCGUCUCCCUCCUAAGGAGAAGACUGCGGGUUCGAGUCCUGUACGGAACG [G12A C62U] | 0.815
7 | GUUCCGUUGGCAUAAUGGUAACGCGUCUCCCUCCUAAGGAGAAGACUGCGGGUUCGAGUCCAGUACGGAACG [G12A C62A] | 0.823
8 | GUUCCGUUGGCAUAAUGGUAACGCGUCUCCCUCCUAAGGAGAAGACUGAGGCUUCGAGUCCCGUACGGAACG [G12A C49A G52C] | ≤ 0.5
9 | GUUCCGUUGGCAUAAUUGUAACGCGUCUCCCUCCUAAGGAGAAGACUGGGGGUUCGAGUUCCGUACGAAACG [G12A G17U C49G C60U G68A] | ≤ 0.5
10 | GUUCCGUUGGCAUAAUGGUAACGCGUCUCCCUCCUAAGGAGAAGAUUGCGCGUUCGAGUCCCGUACGGAACG [G12A C46U G51C] | ≤ 0.5
11 | GUUCCGUUGGCAUAAUGGUAACGCGUCUCACUCCUAAGGAGAAGACUGCGGGUUCGAGUCCCGUACGGAUCG [G12A C30A A70U] | 0.759
12 | GUUCCGUUGGCAUAAUGGUAACGCGUCUCACUCCUAAGGAGAAGAGUGCGGGUUCGAGUCCCGUACGGAACG [G12A C30A C46G] | 0.649
13 | GUUCCGUUGGCAUAAUGAUAUCGCGUCUCCCUCCUAAGGAAAAGAUUGCGGGUUCGAGUCCCGUACGGAACG [G12A G18A A21U G41A C46U] | 0.535
14 | GUUCCGUUGGCAUAAUGGUAACACGUCUCCCUCCGGAGGAGAAGAUUGCGGGUUCGUGUCCCGUACGGAACG [G12A G23A U35G A36G C46U A57U] | ≤ 0.5
15 | GUUCCGUUGGCAUAAUGGUAACGCGUCUCCUUCCUAAGGAGAAGACUGCGGGUUCGAGUCCCGUACGGAGCG [G12A C31U A70G] | 0.803
16 | GUUCCGUUGGCAUAAUAGUACCGCGUCUUCCUCCUAAGGAGAAGACUGCGGGUUCGAGUCCCGUACGGAACG [G12A G17A A21C C29U] | ≤ 0.5
17 | GUUCCGUUGGCAUAAUGGUAACGCGUCUCCCUCCUAAGGAGAAGACUGCGGGUUCGAGUCCCGUAUGGAACG [G12A C66U] | 0.834
18 | GUUCCGUUGGCAUAAUGGUAACGCGUCUCCCUCCUAAGGAGAAGACUGCGGGUUCGAGUCCCGUAAGGAACG [G12A C66A] | 0.654
19 | GUUCCGUUGGCAUAAUGGUAACGCGUCUCCCUCCUAAGGAGAAGACUGCGGGUUCGAGUCCCGUAGGGAACG [G12A C66G] | 0.79

Row | Variant | yeast fitness
20 | GUUCCGUUGGCAUAAUGGUAACGCGUCUCCCUCCUAAGGAGAAGAUUGCGGGUUCGAGUCCCGUACGGAACG [G12A C46U] | 0.9
21 | GUUCCGUUGGCAUAAUGGUAACGCGUCUCCUUCCUAAGGAGAAGACUGCGGGUUCGAGUCUCGAACGGAACG [G12A C31U C61U U64A] | ≤ 0.5
22 | GUUCCGUUGGCAUAAUGGUAACGCGUCUCUCUCCUAAGGAGAAGACAGCGGGUCCGAGUCCCGUACGGAACG [G12A C30U U47A U54C] | ≤ 0.5
23 | GUUCCGUUGGCAUAAUGGUAACGCGUCUCCGUCCUAAGGAGAAGACUGCGGGUUCGAGUCCCGUACGGAACG [G12A C31G] | 0.963
24 | GUUCCGUUGGCAUAAUGGUAACGCGUCUCCCUCCUAAGGAGAAGACUGUGGGUUCGAGUCCUGUACGGAACG [G12A C49U C62U] | 0.68
25 | GUUCCGUUGGCAUAAUGGUAACGCGUCUCCCUCCUAAGGAGAAGAUUGCGCGUUCGAGUCCCGUACGGAUCG [G12A C46U G51C A70U] | 0.534
26 | GUUCCGUUGGCAUAAUGGUAACGCGUCUCCCUCCUAAGGAGAAGACUGCGGGUUCGAGUCACGUUCGGAACG [G12A C61A A65U] | ≤ 0.5
27 | GUUCCGUUGGCAUAAUGGUAACGCGUCUCCCUCCUAAGGAGAAGACUGAGAGUUCGAGUCCCGUACGGAACG [G12A C49A G51A] | ≤ 0.5
28 | GUUCCGUUGGCAUAAUGGUAACGCGUCUCCCUGCUAACGAGAAGACUGCGGGUUCGAGUCCCGUACGGAACG [G12A C33G G38C] | ≤ 0.5
29 | GUUCCGUUGGCAUAAUGCUAACGCGUCUCCCUCCUAAGGAGAAGACUGCGGGUUCGAGUCCCGUACGGAACG [G12A G18C] | 0.591
30 | GUUCCGUUGGCAUAAUGGUAACGCGUCUCCUUCCUCAGCAGAAGACUGCGGGUUUGUGUCCCGUACGGAACG [G12A C31U A36C G39C C55U A57U] | ≤ 0.5
31 | GUUCCGUUGGCAUAAUAGUAACGCGACUCCCUCCUAAGGUGAAGACUGCGGGUUCGAGUCCCGUACGGAACG [G12A G17A U26A A40U] | ≤ 0.5
32 | GUUCCGUUGGCAUAAUGGUAACGCGUCUCCAUCCUAAGGAGGAGACUGCGGGUUCGUGACCCGUACGGAACG [G12A C31A A42G A57U U59A] | ≤ 0.5
33 | GUUCCGUUGGCAUAAUGGUAACGCGUCUCCCUCAUAAGGAGAGGACUGCGGGUUCGAGUCCCGUACGGAACG [G12A C34A A43G] | 0.531
34 | GUUCCGUUGGCAUAAUGGUAACGCGUCUCGCUCCUAAGGAGAAGACCGCGGGUCCGAGUCCCGUACGGAACG [G12A C30G U47C U54C] | ≤ 0.5
35 | GUUCCGUUGGCAUAAUGGUAACACGUCUCCCUCCGGAGGAGAAGACUGCGGGUUCGCGUCCUGUACGGAACG [G12A G23A U35G A36G A57C C62U] | ≤ 0.5
36 | GUUCCGUUGGCAUAAUGCUAACGCGUCUCCCUCCUAAGGAGUAGACUGCGGGUUCGAAUCCCGUACGAAACG [G12A G18C A42U G58A G68A] | ≤ 0.5
37 | GUUCCGUUGGCAUAAUGGUAACACGUCUCCCUCCGAAGGAGAAGACUGCGGGUUCGAAUCCCGUACGGAACG [G12A G23A U35G G58A] | ≤ 0.5
